Experimental data of several laboratories.
Each line is one published result; the experiments were not run side by side.
Target: Serine/threonine-protein kinase 38 (STK38, Homo sapiens, UniProt Q15208)

CN(c1nccc(-c2cnn3ncccc23)n1)C1CC1 — remaining binding (binding; 1 µM): 100%
O=C(c1ccc(Nc2nccc(-c3cc4ccccc4s3)n2)cc1)N1CCC(N2CCCC2)CC1 — remaining binding (binding; competition with immobilised ligand; 1 µM): 76%
Nc1ncc2c(n1)-c1c([nH]c3ccc(C#CC4CC4)cc13)CCCC2 — remaining binding (binding; competition with immobilised ligand; 1 µM): 87%
COc1ccc2c(O[C@@H]3C[C@H]4C(=O)N[C@]5(C(=O)O)CC5/C=C\CCCCC[C@H](NC(=O)OC5CCCC5)C(=O)N4C3)cc(-c3csc(NC(=O)C(C)C)n3)nc2c1C (stereo partly drawn) — remaining binding (cell-free assay; competition with immobilised ligand; 1 µM): 50%
COc1ncc2cc3ccccc3nc2c1C#N — remaining binding (cell-free assay; competition with immobilised ligand; 5 µM): 94%
Cc1nc(N2CC[C@@H](O)C2)ncc1-c1cc(C(F)(F)F)cc2[nH]ncc12 — remaining binding (binding; competition with immobilised ligand; 1 µM): 95%
CN(C)c1nccc(-c2cnc3ncccn23)n1 — remaining binding (binding; 1 µM): 79%
Cn1nc(C(F)(F)F)cc1-c1cnc(N2CCc3cc(S(=O)(=O)Nc4c(F)cc(Cl)cc4F)cc(N4CCCC4=O)c32)nc1 — remaining binding (cell-free assay; competition with immobilised ligand; 1 µM): 97%
O=C(NCCCN1CCOCC1)c1ccc(Nc2ncc(Cl)c(-c3ccc(Cl)s3)n2)cc1 — remaining binding (binding; competition with immobilised ligand; 1 µM): 76%
N[C@H]1CCN(c2nccc(-c3cnn4ncccc34)n2)C1 — remaining binding (binding; 1 µM): 100%
COc1cnc(Nc2cccc(S(N)(=O)=O)c2)nc1N1CCN(c2ccccc2)CC1 — remaining binding (binding; competition with immobilised ligand; 1 µM): 78%
O=C(NCC1CCOCC1)c1n[nH]cc1NC(=O)c1c(F)cccc1F — remaining binding (binding; competition with immobilised ligand; 1 µM): 84%
C=CC(=O)N1CCC(C(=O)NCC(=O)N2CCN(c3nc(-c4cnc(N)nc4C(F)F)nc(N4CCOCC4)n3)CC2)CC1 — remaining binding (binding; competition with immobilised ligand; 1 µM): 88%
CCS(=O)(=O)c1cc2cc(C[C@@](O)(CC(C)(C)c3ccc(F)cc3C(N)=O)C(F)(F)F)[nH]c2cn1 — remaining binding (cell-free assay; competition with immobilised ligand; 1 µM): 76%
CNC(=O)[C@@H]1CC[C@@H](n2c(-c3ccc4cnccc4c3)nc3ccc(C(=O)NCc4cccc(C(N)=O)c4)cc32)C1 — remaining binding (binding; competition with immobilised ligand; 1 µM): 62%
C[C@@H]1CCN(c2nccc(-c3cnn4ncccc34)n2)C1 — remaining binding (binding; 1 µM): 72%
O=C(NCCCN1CCOCC1)c1ccc(Nc2nccc(-c3cc4ccccc4s3)n2)cc1 — remaining binding (binding; competition with immobilised ligand; 1 µM): 66%
CN(CCCC(F)(F)F)c1nccc(-c2cnn3ncccc23)n1 — remaining binding (binding; 1 µM): 100%
CCOC(=O)c1cc2cc(-c3cc(C(=O)NCc4ccc(C(=O)O)cc4)nn3C)ccc2[nH]1 — remaining binding (cell-free assay; competition with immobilised ligand; 0.1 µM): 95%
c1cnn2ncc(-c3ccnc(N4CCC45COC5)n3)c2c1 — remaining binding (binding; 1 µM): 87%
CCOCCn1cc(C(=O)Nc2ccc(-n3nc(-c4cccnc4)cc3C(F)(F)F)cn2)ccc1=O — remaining binding (cell-free assay; competition with immobilised ligand; 1 µM): 91%
